Only some compounds are listed: those with a hit (about 1.8% of all), similar ones and a draw of the others.
pCIP destab: p/CIP protein destabilization; Q05BA5; F442A p/CIP-EGFP cells, EGFP fluorescence, 16 h; decrease of EGFP signal, % at 10 µM; 290,000 tested, 0.01% active; AID 1984;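 active means EGFP signal decrease of at least 30% at 10 µM or well 3 SD below plate mean, unless failing retest; inactive means the rest, including hits failing retest or dose response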
A3G deaminase: blocks human APOBEC3G single-stranded DNA deamination; recombinant A3G, ssDNA deamination FAM/TAMRA fluorescence; inhibition, % at 20 µM; 330,000 tested, 0.28% active; Q9HC16;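 active means inhibition of at least 40% at 20 µM, with no more than 30% in the related APOBEC3A deaminase screen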
Target sequence (Q9HC16 whole entry, looked up): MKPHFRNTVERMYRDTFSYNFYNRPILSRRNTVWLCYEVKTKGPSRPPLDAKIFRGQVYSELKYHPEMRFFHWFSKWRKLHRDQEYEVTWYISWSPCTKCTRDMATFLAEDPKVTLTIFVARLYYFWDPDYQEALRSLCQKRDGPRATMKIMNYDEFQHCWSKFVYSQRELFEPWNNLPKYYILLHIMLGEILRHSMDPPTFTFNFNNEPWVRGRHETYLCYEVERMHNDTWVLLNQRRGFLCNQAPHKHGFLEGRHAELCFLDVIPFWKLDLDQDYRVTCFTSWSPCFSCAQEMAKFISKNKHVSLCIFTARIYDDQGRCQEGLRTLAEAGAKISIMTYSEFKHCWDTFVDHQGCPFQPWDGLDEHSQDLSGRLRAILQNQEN
APOBEC3A inh: inhibitors of human APOBEC3A DNA deaminase; P31941; recombinant A3A, FAM/TAMRA ssDNA deamination fluorescence; inhibition, % at 20 µM; 330,000 tested, 0.41% active; AID 493011;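 active means at least 40% inhibition at 20 µM here, with at most 30% in a related deaminase screen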
TbMetRS inhib: Trypanosoma brucei MetRS inhibition; purified T. brucei MetRS, ATP depletion, Kinase-Glo luminescence; inhibition, % at 11.9 µM; 360,000 tested, 0.4% active; AID 624268;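 active means inhibition above a per-plate cutoff of the control wells' mean inhibition plus 3 SD, cut at about 5.5% in these data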
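Material: parasite MetRS enzyme / Replication: singlicate, one well per compound / Signal: luminescence of leftover ATP / Schedule: 2 h aminoacylation at 25 °C after 15 min preincubation / Medium: HEPES-MgCl2-KCl buffer plus DTT, spermine, BSA, pyrophosphatase / Doses: 11.9 µM single point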
PHOSPHO1 inh: blocks human PHOSPHO1 phosphatase activity; inhibition, % at 13.3 µM; Q8TCT1; 290,000 tested, 1.1% active; AID 1565; recombinant PHOSPHO1, absorbance phosphatase assay; in the data active means inhibition above about 60%
APOBEC3G confirm: confirmation of human APOBEC3G DNA deaminase inhibitors; shares compounds with A3G deaminase; AID 493152; recombinant A3G ssDNA deaminase, UDG/FAM-TAMRA fluorescence; 890 tested, 72% active; inhibition, % at 20 µM;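 active means inhibition reaching a set limit in any replicate at 20 µM, the limit being 80% of the first screen's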
UDG ctr A3G: E. coli UDG inhibition in APOBEC3G counter-screen; 710 tested, under 10 active; AID 504715; inhibition, % at 20 µM; UDG counterscreen, FAM/TAMRA oligo fluorescence; shares compounds with A3G deaminase;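 active means compounds giving 40% or more inhibition at 20 µM in any one of the three replicates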;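 further: inhibitors lower the FAM signal released by uracil excision and alkaline cleavage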
Target sequence (P12295 whole entry, looked up): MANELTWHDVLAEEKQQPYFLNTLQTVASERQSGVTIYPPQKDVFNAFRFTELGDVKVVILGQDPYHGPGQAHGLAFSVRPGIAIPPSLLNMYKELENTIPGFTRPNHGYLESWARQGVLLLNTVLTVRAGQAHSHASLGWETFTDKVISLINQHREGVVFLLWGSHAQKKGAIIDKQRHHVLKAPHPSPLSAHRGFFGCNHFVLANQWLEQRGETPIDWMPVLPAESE
Numbers stand for hits; . = inactive; / = no result shown; + = active, no number.

SMILES | pCIP destab | A3G deaminase | APOBEC3A inh | TbMetRS inhib | PHOSPHO1 inh | APOBEC3G confirm | UDG ctr A3G
COCCN(C(=O)COC(=O)c1ccc(C)s1)c1c(N)n(Cc2ccccc2)c(=O)[nH]c1=O | / | . | . | . | / | / | /
CC(=O)c1cc2c(cc1NC(=O)c1c(-c3ccccc3)noc1C)OCO2 | . | . | . | . | . | / | /
Cc1nnn(-c2nonc2N)c1C(=O)N/N=C/c1ccccc1O | . | 44 | . | . | . | 40 | .
CC(C)Cn1c(-c2ccccc2F)n[nH]c1=S | . | 41 | . | . | . | 82 | .
Cc1cccc(CSc2nc3c(cc2C#N)CCC3)c1 | . | . | . | . | . | / | /
O=C1N(c2ccccc2C(F)(F)F)O[C@]1(c1ccccc1)C1CCCCC1 | / | . | . | . | / | / | /
CCn1c(=O)c2c3c(sc2n2c(=S)[nH]nc12)CCC3 | . | 59 | . | . | 102 | 88 | .
O=C1C(Cl)=C(NC(=O)c2ccccc2)C(=O)C(Cl)=C1NC(=O)c1ccccc1 | . | 86 | . | . | . | 91 | /
CCC(=O)Nc1nnc(S(=O)(=O)N(C)c2ccccc2)s1 | . | . | . | . | . | / | /
COc1cc(N=c2ssnc2Cl)cc(OC)c1 | . | 65 | . | . | . | 65 | /
CCC(Sc1nc(N)cc(N)n1)C(=O)O (stereo not given) | . | 44 | . | . | . | . | /
Nc1nnc(SC2CC(=O)N(c3ccccc3)C2=O)s1 (stereo not given) | . | 42 | . | . | 98 | . | /
Nc1scc2c(C(=O)N/N=C/c3ccc(Cl)cc3)nn(-c3ccccc3)c(=O)c12 | . | 51 | . | . | 101 | + | .
CC(OC(=O)c1cccc(-n2cnnn2)c1)C(=O)Nc1ccc(N(C)C)cc1 (stereo not given) | / | . | . | . | / | / | /
COc1ccc(NC(=O)CSc2nnc(Cc3ccc(C)cc3)c(=O)n2N)cc1 | / | . | . | . | / | / | /
CCn1c(N)c(C(=O)NC)sc1=S | . | 59 | . | . | . | . | /
O=C(NCC1CCCO1)c1cc2cc(F)ccc2[nH]1 (stereo not given) | . | . | . | . | . | / | /
CCCCN(C(=O)C1CSC2(C)CCC(=O)N12)c1c(N)n(Cc2ccccc2)c(=O)[nH]c1=O (stereo not given) | / | . | . | . | / | / | /
O=c1c2c([N+](=O)[O-])cc([N+](=O)[O-])cc2sn1-c1ccc(Br)cc1 | . | 75 | . | . | 89 | 72 | /
CC(C)Cn1c(-c2ccc(F)cc2)n[nH]c1=S | . | 41 | . | . | . | 82 | .
Cc1nn(C)c(C)c1S(=O)(=O)N1CCCC(C(=O)N2CCN(c3ccccc3)CC2)C1 (stereo not given) | . | . | . | . | . | / | /
C=CCNc1sc(C(=O)C2CC2)c(N)c1C#N | . | . | . | . | . | / | /
Cc1ccc(C(c2nnnn2CS(=O)(=O)c2ccc(C)cc2)N2CCN(c3ncccn3)CC2)cc1 (stereo not given) | . | 71 | . | . | . | . | /
COC(=O)C1=C(C)N(Cc2ccccc2)C(=NCc2cc(OC)c(OC)c(OC)c2)N[C@H]1c1cccc(F)c1 | . | . | . | . | . | / | /
O=C(CSc1ncn[nH]1)Nc1ccc(OCc2ccccc2)cc1 | . | . | . | . | . | / | /
SMILES | pCIP destab | A3G deaminase | APOBEC3A inh | TbMetRS inhib | PHOSPHO1 inh | APOBEC3G confirm | UDG ctr A3G
O=C(N/N=C/c1cccnc1)C1CC1(c1ccccc1)c1ccccc1 (stereo not given) | . | . | . | . | . | / | /
CC(C)Cn1c(Cc2ccccc2)n[nH]c1=S | . | . | . | . | . | / | /
O=c1c2c([N+](=O)[O-])cc([N+](=O)[O-])cc2sn1Cc1ccccc1 | . | 70 | . | . | . | 76 | .
C/C(=N\Nc1cccc2cccnc12)c1ccc(N)cc1 | . | 58 | . | . | . | . | /
N#Cc1cccc(N=c2ssnc2Cl)c1 | . | 74 | . | / | . | 88 | .
O=C(NCCc1ccccc1)Nc1cccc(Cl)c1 | . | . | . | . | . | / | /
C/C(=N\NC(=O)C(=O)N/N=C(\C)c1cccc(O)c1)c1cccc(O)c1 | . | 58 | . | . | . | . | /
Cc1ccccc1OCC(=O)Nc1ccccc1NC(=O)c1ccco1 | . | . | . | . | . | / | /
Cc1c(C(c2ccccc2Br)c2c(C)n(C)n(-c3ccccc3)c2=O)c(=O)n(-c2ccccc2)n1C | . | . | . | . | . | / | /
Cc1nn(C(=O)N2CCOCC2)c(C)c1C | . | 62 | . | . | . | . | /
CCCCN(CCCC)C(=O)c1sc2nc(N3CCOCC3)c3c(c2c1N)CCCC3 | . | 42 | . | . | . | . | .
O=C(CCC1CCCN(C(=O)c2ccc3c(c2)OCO3)C1)N1CCN(c2ccccn2)CC1 (stereo not given) | . | . | . | . | . | / | /
COC(=O)[C@]1(C)N[C@H](CN(C)C(=O)COc2ccccc2)[C@@H]2C(=O)N(C)C(=O)[C@@H]21 | / | 74 | . | . | / | . | /
CNCc1nc2ccccc2[nH]1 | . | . | . | . | . | / | /
Cc1ccc(-n2c(N)c(C(N)=O)sc2=S)cc1 | . | 58 | . | . | 93 | 58 | .
COc1ccc(S(=O)(=O)Nc2nnc(C(C)(C)C)s2)cc1 | . | 50 | . | . | 98 | 20 | .
COc1ccc(NC(=O)CN(C)C(=O)c2cccc(S(=O)(=O)N3CCN(Cc4ccccc4)CC3)c2)cc1 | . | . | . | . | . | / | /
O=c1c2c3c(sc2n2c(=S)[nH]nc2n1-c1ccccc1)CCC3 | . | 53 | . | . | . | 84 | .
Nc1ccccc1SSc1ccccc1N | . | 82 | . | . | . | 63 | .
O=c1[nH]c(SCc2ccccc2[N+](=O)[O-])nc2nc[nH]c12 | . | 61 | . | . | . | . | .
c1cncc(-c2nnc(-c3cccnc3)nn2)c1 | . | 44 | . | . | 66 | 22 | .
O=C(O)/C=C1\NC(=O)c2ccccc21 | . | . | . | . | . | / | /
NN1C(=O)/C(=C2/Sc3ccccc3N2CCCS(=O)(=O)O)SC1=S | . | . | . | . | / | / | /
Cc1cccc2cc(COC(=O)c3ccccn3)c(=O)[nH]c12 | . | 40 | . | . | . | . | .
CC1(C)Cc2c(C#N)c(SCC(=O)O)nc(N3CCOCC3)c2CO1 | / | 61 | . | . | / | . | .
SMILES | pCIP destab | A3G deaminase | APOBEC3A inh | TbMetRS inhib | PHOSPHO1 inh | APOBEC3G confirm | UDG ctr A3G
COC(=O)c1cc(=O)nc2sc(-c3ccc(F)cc3)nn12 | . | 42 | . | . | 95 | 34 | .
N#C/C(=C(/O)COc1ccc(Cl)cc1)c1nc2ccccc2s1 | . | 57 | . | . | . | . | .
CCn1c(N)c(C(=O)NCC2CCCO2)sc1=S (stereo not given) | . | 40 | . | . | 100 | 67 | .
COc1ccc(CN2CCNC(=O)C2CC(=O)N(Cc2nccn2C)C(C)C)c(OC)c1 (stereo not given) | . | 43 | . | . | . | 16 | .
Cc1ccc(NNS(=O)(=O)c2ccc(C)cc2)cc1 | . | 69 | . | . | . | 65 | .
Cc1c(C(=O)Nc2c(C)n(C)n(-c3ccccc3)c2=O)oc2c(Cl)cccc12 | . | . | . | . | . | / | /
Cc1cc(C)cc(C(N)=Nc2cccc(C#N)c2)c1 | . | . | . | . | . | / | /
